From ChEMBL document CHEMBL3259740, “Design, synthesis and evaluation of novel diaryl urea derivatives as potential antitumor agents” (Eur J Med Chem, 2014)

Legend:
MX1 = assay: Cytotoxicity against human MX1 cells assessed as growth inhibition after 120 hrs by MTT assay; assay type: functional, cell-based; conditions: MX1, 120 h
How it was run: (§1)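 Cells kept in DMEM with 10% FBS, penicillin and streptomycin at 37 °C, 5% CO2. Seeded at 2000 cells/well, grown 24 h, then exposed to a range of compound concentrations for 120 h. MTT at 0.5 mg/mL added for 4 h at 37 °C. Formazan dissolved in DMSO, absorbance read at 570 nm. IC50 is the mean of three determinations.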

KETR3 = assay: Cytotoxicity against human Ketr3 cells assessed as growth inhibition after 120 hrs by MTT assay; assay type: functional, cell-based; conditions: KETR3, 120 h; how it was run: as §1
A-375 = assay: Cytotoxicity against human A375 cells assessed as growth inhibition after 120 hrs by MTT assay; assay type: functional, cell-based; conditions: A-375, 120 h; how it was run: as §1
HT-29 [1] = assay: Cytotoxicity against human HT-29 cells assessed as growth inhibition after 120 hrs by MTT assay; assay type: functional, cell-based; conditions: HT-29, 120 h; how it was run: as §1
HepG2 = assay: Cytotoxicity against human HepG2 cells assessed as growth inhibition after 120 hrs by MTT assay; assay type: functional, cell-based; conditions: HepG2, 120 h; how it was run: as §1
[2] = target: Serine/threonine-protein kinase B-raf (Homo sapiens, UniProt P15056); assay: Inhibition of B-Raf (unknown origin) after 1 hr by ADP-Glo assay
[3] = target: RAF proto-oncogene serine/threonine-protein kinase (Homo sapiens, UniProt P04049); assay: Inhibition of C-Raf (unknown origin) after 1 hr by ADP-Glo assay
How it was run: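 Run in duplicate. Kinase, substrate, ATP and compound reacted 1 h at 30 °C. ADP-Glo reagent was added to stop the reaction, followed by 40 min at 27 °C. Kinase detection reagent was then added for a further 30 min at the same temperature before luminescence reading.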

HT-29 [4] = assay: Potency index, ratio of sorafenib IC50 to compound IC50 for human HT-29 cells; assay type: functional

Chain of Serine/threonine-protein kinase B-raf (P15056 whole entry): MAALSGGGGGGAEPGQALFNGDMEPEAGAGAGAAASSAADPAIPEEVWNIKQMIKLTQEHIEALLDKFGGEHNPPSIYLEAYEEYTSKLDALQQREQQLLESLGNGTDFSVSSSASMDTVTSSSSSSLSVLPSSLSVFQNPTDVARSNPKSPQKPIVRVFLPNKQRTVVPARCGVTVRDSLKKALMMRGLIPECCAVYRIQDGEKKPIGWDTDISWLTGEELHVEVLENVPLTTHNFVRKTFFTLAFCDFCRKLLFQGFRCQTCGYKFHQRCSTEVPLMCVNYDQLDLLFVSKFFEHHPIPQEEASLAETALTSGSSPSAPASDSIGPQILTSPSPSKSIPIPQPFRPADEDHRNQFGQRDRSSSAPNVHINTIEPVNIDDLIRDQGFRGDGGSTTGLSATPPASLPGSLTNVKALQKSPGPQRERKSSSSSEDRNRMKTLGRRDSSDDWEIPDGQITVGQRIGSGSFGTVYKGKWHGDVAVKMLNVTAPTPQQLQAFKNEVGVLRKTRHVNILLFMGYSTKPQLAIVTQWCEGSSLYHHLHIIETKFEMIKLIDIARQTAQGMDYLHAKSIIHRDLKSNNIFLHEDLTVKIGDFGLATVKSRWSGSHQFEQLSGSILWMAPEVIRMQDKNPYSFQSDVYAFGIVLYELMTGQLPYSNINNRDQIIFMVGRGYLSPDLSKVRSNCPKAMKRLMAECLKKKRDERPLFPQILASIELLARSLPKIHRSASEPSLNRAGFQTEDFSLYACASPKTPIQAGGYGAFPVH
Chain of RAF proto-oncogene serine/threonine-protein kinase (P04049 whole entry): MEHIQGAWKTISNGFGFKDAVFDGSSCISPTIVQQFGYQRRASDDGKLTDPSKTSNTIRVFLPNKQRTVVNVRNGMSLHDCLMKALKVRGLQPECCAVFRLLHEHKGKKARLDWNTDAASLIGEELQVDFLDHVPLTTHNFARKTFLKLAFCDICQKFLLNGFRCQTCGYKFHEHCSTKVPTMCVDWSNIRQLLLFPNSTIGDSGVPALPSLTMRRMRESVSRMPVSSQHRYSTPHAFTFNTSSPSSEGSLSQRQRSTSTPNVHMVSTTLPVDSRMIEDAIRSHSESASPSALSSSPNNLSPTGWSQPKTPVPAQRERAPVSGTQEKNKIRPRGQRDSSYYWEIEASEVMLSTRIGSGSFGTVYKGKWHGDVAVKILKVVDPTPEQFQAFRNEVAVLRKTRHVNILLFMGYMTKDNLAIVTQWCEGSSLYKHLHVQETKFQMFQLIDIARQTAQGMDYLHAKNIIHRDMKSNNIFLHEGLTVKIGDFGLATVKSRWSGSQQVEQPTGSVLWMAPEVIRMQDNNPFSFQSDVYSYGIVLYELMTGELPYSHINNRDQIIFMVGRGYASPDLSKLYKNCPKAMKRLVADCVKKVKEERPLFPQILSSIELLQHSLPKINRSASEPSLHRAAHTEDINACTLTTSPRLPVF

| Compound | IC50 (MX1) [µM] | IC50 (KETR3) [µM] | IC50 (A-375) [µM] | IC50 (HT-29 [1]) [µM] | IC50 (HepG2) [µM] | IC50 [2] [µM] | IC50 [3] [µM] | Ratio IC50 (HT-29 [4]) |
| --- | --- | --- | --- | --- | --- | --- | --- | --- |
| CNC(=O)/C=C/c1ccc(NC(=O)Nc2ccc(Cl)c(C(F)(F)F)c2)cc1 | 13.8 | 21.2 | 20.9 | 11.7 | 20.4 |  |  |  |
| CC(NC(=O)/C=C/c1ccc(NC(=O)Nc2ccc(Cl)c(C(F)(F)F)c2)cc1)c1ccccc1 (centres undefined) | 3.13 | 21.2 | 20.8 | 1.06 | 12.2 |  |  |  |
| CC(NC(=O)/C=C/c1ccc(NC(=O)Nc2cc(C(F)(F)F)ccc2Cl)cc1)c1ccccc1 (centres undefined) | 1.89 | 14.3 | 40.9 | 4.19 | 35.9 |  |  |  |
| O=C(/C=C/c1ccc(NC(=O)Nc2ccc(Cl)c(C(F)(F)F)c2)cc1)NC1CCC1 | 4.53 | 17.3 | 15.4 | 4.43 | 7.51 |  |  |  |
| CC1CN(C(=O)/C=C/c2ccc(NC(=O)Nc3ccc(Cl)c(C(F)(F)F)c3)cc2)CC(C)O1 (centres undefined) | 12.8 | > 50 | > 50 | 9.1 | 45.9 |  |  |  |
| CNC(=O)CCc1ccc(NC(=O)Nc2ccc(Cl)c(C(F)(F)F)c2)cc1 | 20.4 | 24 | 25.2 | 20.6 | 21 |  |  |  |
| CC(NC(=O)CCc1ccc(NC(=O)Nc2ccc(Cl)c(C(F)(F)F)c2)cc1)c1ccccc1 (centres undefined) | > 50 | > 50 | > 50 | 26.5 | > 50 |  |  |  |
| O=C(CCc1ccc(NC(=O)Nc2ccc(Cl)c(C(F)(F)F)c2)cc1)NC1CCC1 | 24 | > 50 | > 50 | 21.3 | > 50 |  |  |  |
| CC1CN(C(=O)CCc2ccc(NC(=O)Nc3ccc(Cl)c(C(F)(F)F)c3)cc2)CC(C)O1 (centres undefined) | > 50 | > 50 | > 50 | > 50 | > 50 |  |  |  |
| CNC(=O)/C(C)=C/c1ccc(NC(=O)Nc2ccc(Cl)c(C(F)(F)F)c2)cc1 | > 50 | > 50 | > 50 | > 50 | 44.3 |  |  |  |
| C/C(=C\c1ccc(NC(=O)Nc2ccc(Cl)c(C(F)(F)F)c2)cc1)C(=O)NC(C)c1ccccc1 (centres undefined) | > 50 | > 50 | > 50 | > 50 | > 50 |  |  |  |
| C/C(=C\c1ccc(NC(=O)Nc2ccc(Cl)c(C(F)(F)F)c2)cc1)C(=O)N1CC(C)OC(C)C1 (centres undefined) | > 50 | > 50 | > 50 | > 50 | > 50 |  |  |  |
| CNC(=O)/C=C(\C)c1ccc(NC(=O)Nc2ccc(Cl)c(C(F)(F)F)c2)cc1 | > 50 | > 50 | > 50 | > 50 | > 50 |  |  |  |
| C/C(=C\C(=O)NC(C)c1ccccc1)c1ccc(NC(=O)Nc2ccc(Cl)c(C(F)(F)F)c2)cc1 (centres undefined) | > 50 | > 50 | > 50 | > 50 | > 50 |  |  |  |
| C/C(=C\C(=O)N1CC(C)OC(C)C1)c1ccc(NC(=O)Nc2ccc(Cl)c(C(F)(F)F)c2)cc1 (centres undefined) | > 50 | > 50 | 46.2 | 26.2 | > 50 |  |  |  |
| CNC(=O)/C=C/Oc1ccc(NC(=O)Nc2ccc(Cl)c(C(F)(F)F)c2)cc1 | 18.8 | > 50 | 36.8 | > 50 | 24.2 |  |  |  |
| CC(NC(=O)/C=C/Oc1ccc(NC(=O)Nc2ccc(Cl)c(C(F)(F)F)c2)cc1)c1ccccc1 (centres undefined) | 13.7 | 14.5 | 20.7 | > 50 | 14.1 |  |  |  |
| CC(NC(=O)/C=C/Oc1ccc(NC(=O)Nc2cc(C(F)(F)F)ccc2Cl)cc1)c1ccccc1 (centres undefined) | 16.1 | 16.4 | 16 | > 50 | 11.9 |  |  |  |
| CNC(=O)C#Cc1ccc(NC(=O)Nc2ccc(Cl)c(C(F)(F)F)c2)cc1 | 26.4 | 24.7 | > 50 | 14 | 23.3 |  |  |  |
| CC(NC(=O)C#Cc1ccc(NC(=O)Nc2ccc(Cl)c(C(F)(F)F)c2)cc1)c1ccccc1 (centres undefined) | 12.8 | 21.4 | 16.8 | 4.92 | 20.5 |  |  |  |
| CC(NC(=O)C#Cc1ccc(NC(=O)Nc2cc(C(F)(F)F)ccc2Cl)cc1)c1ccccc1 (centres undefined) | 16.1 | 23.2 | 30.5 | 3.17 | 19 |  |  |  |
| CNC(=O)c1cccc(-c2ccc(NC(=O)Nc3ccc(Cl)c(C(F)(F)F)c3)cc2)c1 | > 50 | 39.3 | 46.5 | 29.3 | 37.1 |  |  |  |
| CC(NC(=O)c1cccc(-c2ccc(NC(=O)Nc3ccc(Cl)c(C(F)(F)F)c3)cc2)c1)c1ccccc1 (centres undefined) | 5.24 | 6.46 | 5.17 | 6.32 | 5.67 | > 50 | > 50 |  |
| CC(NC(=O)c1ccc(-c2ccc(NC(=O)Nc3ccc(Cl)c(C(F)(F)F)c3)cc2)cc1)c1ccccc1 (centres undefined) | 4.63 | 19.3 | 12.8 | 5.96 | 16.8 |  |  |  |
| CC(NC(=O)c1ccc(-c2ccc(NC(=O)Nc3cc(C(F)(F)F)ccc3Cl)cc2)cc1)c1ccccc1 (centres undefined) | 17.7 | 16.8 | 16.9 | 6.57 | 18.4 |  |  |  |
| CC1CN(C(=O)c2ccc(-c3ccc(NC(=O)Nc4ccc(Cl)c(C(F)(F)F)c4)cc3)cc2)CC(C)O1 (centres undefined) | > 50 | 41.9 | > 50 | 2.05 | 31.1 |  |  | 8 |
| CC1CN(C(=O)c2ccc(-c3ccc(NC(=O)Nc4cc(C(F)(F)F)ccc4Cl)cc3)cc2)CC(C)O1 (centres undefined) | > 50 | > 50 | > 50 | 1.9 | > 50 |  |  | 8 |
| CNC(=O)c1cc(Oc2ccc(NC(=O)Nc3ccc(Cl)c(C(F)(F)F)c3)cc2)ccn1 [SORAFENIB] | 8.27 | 18.8 | 9.17 | 15.2 | 8.67 |  |  |  |
